Measured values: publication PMC3188381 (Anti-cancer drugs, 2011)
Read-outs that look alike come from different tables or passages of the source.

Key:
[1] = system: OVCA432 ovarian cancer cells; assay: Proliferation assay; assay type: cell-based, human; settings: read-out: IC50 (μM) OVCA432
[2] = system: SKOV3 ovarian cancer cells; assay: Proliferation assay; assay type: cell-based, human; settings: read-out: IC50 (μM) SKOV3
OVCA432 cells [3] = assay: DAPI staining for apoptotic cells, OVCA432; assay type: cell-based, human; settings: OVCA432, 24 hrs; 50 μM LiCl, 5 μM 9ING41, 25 μM SB216763; vs DMSO
How it was run: (§1)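 OVCA432 grown in supplemented MEM and SKOV3 in McCoy's 5A, both with 10% FBS, at 37 °C, 5% CO2. Cells plated at 5 × 10^4 per chamber-slide well and left to attach overnight. Exposed one day to test compound or 0.1% DMSO, then fixed in 4% paraformaldehyde and mounted in DAPI medium. Nuclei with condensed DNA or […] fragmentation counted in 3 fields (20× objective), triplicate experiments.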

SKOV3 cells [4] = assay: DAPI staining for apoptotic cells, SKOV3; assay type: cell-based, human; settings: SKOV3, 24 hrs; 5 μM 9ING41; vs DMSO
How it was run: as §1

OVCA432 cells [5] = assay: TUNEL staining, OVCA432; assay type: cell-based, human; settings: OVCA432, 24 hours, 5 μM 9ING41; vs DMSO
How it was run: (§2)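 Cells plated at 5 × 10^4 per chamber-slide well, attached overnight at 37 °C, then treated 24 h with test compound or 0.1% DMSO. Fixed in 4% paraformaldehyde. Stained with a colorimetric TUNEL kit per manufacturer. Brown TUNEL-positive cells counted in 3 fields imaged with a 20× objective, from triplicate experiments.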

SKOV3 cells [6] = assay: TUNEL staining, SKOV3; assay type: cell-based, human; settings: SKOV3, 24 hours, 5 μM 9ING41; vs DMSO
How it was run: as §2

OVCA432 cells [7] = assay: Western blot of cell lysates, OVCA432; assay type: cell-based, human; settings: for Cleaved PARP protein expression / Cleaved caspase-3 protein expression: OVCA432, 24 hours, 50 μM LiCl, 5 μM 9ING41, 25 μM SB216763
How it was run: (§3)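 Lysates taken after 24 h treatment with test compound or 0.1% DMSO, in Tris-HCl pH 7.6/NaCl/NP-40/deoxycholate/SDS buffer with protease and phosphatase inhibitors, protein equalised by BCA. Run on reducing 10% Bis-Tris gels and transferred to PVDF. Blocked in 5% milk TBS-T; cleaved caspase-3 in 5% BSA PBS-0.5% tween; cyclin D1 in 5% BSA TBS-T. Probed with rabbit primaries (total GSK3β, actin as controls) and HRP anti-rabbit, detected by chemiluminescence. Densitometry from triplicate blots.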

SKOV3 cells [8] = assay: Western blot of cell lysates, SKOV3; assay type: cell-based, human; settings: for Cleaved PARP protein expression / Cleaved caspase-3 protein expression: SKOV3, 24 hours, 50 μM LiCl, 5 μM 9ING41, 25 μM SB216763
How it was run: as §3

[9] = Bioavailability and plasma pharmacokinetics; assay type: in vivo, Sprague-Dawley rats; settings: rat
How it was run: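 Male Sprague-Dawley rats dosed at 10 mg/kg iv and 400 mg/kg po. Blood drawn into EDTA (n=3), kept on ice and processed within 30 min. Plasma spun at 2–8 °C for 15 min and stored at -80 °C. Acetonitrile with 100 ng/ml hexylnicotinate internal standard added, then vortexed and centrifuged at 18000g. Supernatant run by LC-MS/MS. Non-compartmental PK analysis.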

[10] = Range-finding toxicity study; settings: rats, oral, 8 days observation
[11] = system: SKOV3 ovarian cancer cells; settings: cited from earlier work
SKOV3 xenograft = settings: drugs and cells mixed before subcutaneous injection; cited from earlier work
[12] = OVCA432 cells, 4 days (96 hours), concentration required to kill 50% of the cells
[13] = SKOV3 cells, 4 days (96 hours), concentration required to kill 50% of the cells

Q: Which IC50 [1, 12] does the source give for Cn1cc(C2=C(c3coc4ccc(F)cc34)C(=O)NC2=O)c2cc3c(cc21)OCO3 [9-ING-41] here?
A: 11.2 µM

Q: And the IC50 [2, 13]?
A: 10.5 µM

Q: What about the “Induction of apoptosis (DAPI)” value (OVCA432 cells [3]) of the same compound?
A: induced apoptosis

Q: What about the “Induction of apoptosis (DAPI)” value (SKOV3 cells [4]) of the same compound?
A: induced apoptosis

Q: What about the “Apoptosis (TUNEL-positive cells)” value (OVCA432 cells [5]) of the same compound?
A: significantly increased apoptosis

Q: What about the “Apoptosis (TUNEL-positive cells)” value (SKOV3 cells [6]) of the same compound?
A: significantly increased apoptosis

Q: And the “Phosphorylation of GSK3β ser9 (normalized to total GSK3β)” value (OVCA432 cells [7]; OVCA432, 5 μM 9ING41, 24 hours)?
A: increased phosphorylation

Q: And the “Phosphorylation of glycogen synthase” value (OVCA432 cells [7]; OVCA432, 5 μM 9ING41, 24 hours)?
A: significantly inhibited

Q: And the “Cleaved PARP protein expression” value (OVCA432 cells [7])?
A: cleaved product of PARP was detected

Q: What about the “Cleaved caspase-3 protein expression” value (OVCA432 cells [7]) of the same compound?
A: increase in cleaved caspase-3

Q: And the “Cyclin D1 expression” value (SKOV3 cells [8]; SKOV3, 5 μM 9ING41, 24 hours)?
A: increased

Q: And the “Phosphorylation of GSK3β ser9 (normalized to total GSK3β)” value (SKOV3 cells [8]; SKOV3, 5 μM 9ING41, 24 hours)?
A: increased phosphorylation

Q: What about the “Phosphorylation of glycogen synthase” value (SKOV3 cells [8]; SKOV3, 5 μM 9ING41, 24 hours) of the same compound?
A: significantly inhibited

Q: What about the “Cleaved PARP protein expression” value (SKOV3 cells [8]) of the same compound?
A: cleaved product of PARP was detected

Q: What about the “Cleaved caspase-3 protein expression” value (SKOV3 cells [8]) of the same compound?
A: increase in cleaved caspase-3

Q: What about the “AUC (area under the concentration-time curve)” value ([9]; iv 10 mg/kg) of the same compound?
A: 2740 ng·h/mL

Q: What about the “CL (systematic clearance)” value ([9]; iv 10 mg/kg) of the same compound?
A: 61.5 mL/min/kg

Q: And the “Co (plasma concentration at T = 0)” value ([9]; iv 10 mg/kg)?
A: 1390 ng/mL

Q: What about the “T1/2 (apparent elimination half-life)” value ([9]; iv 10 mg/kg) of the same compound?
A: 4.85 h

Q: What about the “V (volume of distribution)” value ([9]; iv 10 mg/kg) of the same compound?
A: 26.2 L/kg

Q: And the Elimination half-life ([9]; iv 10 mg/kg and po 400 mg/kg)?
A: 4.0 to 4.85 h

Q: And the Volumes of distribution ([9]; iv 10 mg/kg and po 400 mg/kg)?
A: ≥ 26 L/kg

Q: And the “Plasma level C” value ([9]; iv 10 mg/kg, 0.083 h)?
A: 1390 ng/mL

Q: What about the “Plasma level C” value ([9]; iv 10 mg/kg, 0.167 h) of the same compound?
A: 1410 ng/mL

Q: And the “Plasma level C” value ([9]; iv 10 mg/kg, 0.5 h)?
A: 1190 ng/mL

Q: And the “Plasma level C” value ([9]; iv 10 mg/kg, 1 h)?
A: 690 ng/mL

Q: And the “Plasma level C” value ([9]; iv 10 mg/kg, 2 h)?
A: 367 ng/mL

Q: What about the “Plasma level C” value ([9]; iv 10 mg/kg, 4 h) of the same compound?
A: 139 ng/mL

Q: What about the “Plasma level C” value ([9]; iv 10 mg/kg, 6 h) of the same compound?
A: 77 ng/mL

Q: What about the “Plasma level C” value ([9]; iv 10 mg/kg, 8 h) of the same compound?
A: 41 ng/mL

Q: And the “Plasma level C” value ([9]; iv 10 mg/kg, 24 h)?
A: 6.7 ng/mL

Q: And the “AUC (area under the concentration-time curve)” value ([9]; po 400 mg/kg)?
A: 4950 ng·h/mL

Q: What about the “CL (systematic clearance)” value ([9]; po 400 mg/kg) of the same compound?
A: 2210 mL/min/kg

Q: What about the “T1/2 (apparent elimination half-life)” value ([9]; po 400 mg/kg) of the same compound?
A: 4.0 h

Q: What about the “V (volume of distribution)” value ([9]; po 400 mg/kg) of the same compound?
A: 810 L/kg

Q: What about the “F (bioavailability)” value ([9]; po 400 mg/kg vs iv 10 mg/kg) of the same compound?
A: 4.5%

Q: What about the “Plasma level C” value ([9]; po 400 mg/kg, 0.083 h) of the same compound?
A: 4.7 ng/mL

Q: And the “Plasma level C” value ([9]; po 400 mg/kg, 0.167 h)?
A: 18.2 ng/mL

Q: And the “Plasma level C” value ([9]; po 400 mg/kg, 0.5 h)?
A: 156 ng/mL

Q: And the “Plasma level C” value ([9]; po 400 mg/kg, 1 h)?
A: 540 ng/mL

Q: And the “Plasma level C” value ([9]; po 400 mg/kg, 2 h)?
A: 820 ng/mL

Q: And the “Plasma level C” value ([9]; po 400 mg/kg, 4 h)?
A: 934 ng/mL

Q: And the “Plasma level C” value ([9]; po 400 mg/kg, 6 h)?
A: 340 ng/mL

Q: And the “Plasma level C” value ([9]; po 400 mg/kg, 8 h)?
A: 123 ng/mL

Q: And the “Plasma level C” value ([9]; po 400 mg/kg, 24 h)?
A: 8.3 ng/mL

Q: What about the “Maximum tolerated dose (MTD)” value [10] of the same compound?
A: greater than 500 mg/kg

Q: For COc1cccc2c(C3=C(c4cn(C)c5cc(Cl)c(F)cc45)C(=O)NC3=O)coc12 [9-ING-87], which IC50 [1, 12] is on record?
A: 10.7 µM

Q: What about the IC50 [2, 13] of the same compound?
A: 42.7 µM

Q: What does the source list for [Cl-].[Li+] [LiCl, Lithium chloride, reference compound]?
A: Induction of apoptosis (DAPI) (OVCA432 cells [3]): induced apoptosis; Cleaved PARP protein expression (OVCA432 cells [7]): absence; Cleaved caspase-3 protein expression (OVCA432 cells [7]): absence; Cleaved PARP protein expression (SKOV3 cells [8]): absence; Cleaved caspase-3 protein expression (SKOV3 cells [8]): absence; Growth inhibition of SKOV3 [11]: growth inhibited; SKOV3 tumor growth (SKOV3 xenograft): significantly slow SKOV3 tumor growth

Q: Which IC50 ([1]; Homo sapiens, OVCA432, 96 h) does the source give for Cn1cc(C2=C(c3ccc(Cl)cc3Cl)C(=O)NC2=O)c2ccccc21 [SB216763, reference compound] here?
A: > 50 µM

Q: And the IC50 ([2]; Homo sapiens, SK-OV-3, 96 h)?
A: > 50 µM

Q: What about the “Induction of apoptosis (DAPI)” value (OVCA432 cells [3]) of the same compound?
A: induced apoptosis

Q: And the “Cleaved PARP protein expression” value (OVCA432 cells [7])?
A: absence

Q: And the “Cleaved caspase-3 protein expression” value (OVCA432 cells [7])?
A: absence

Q: What about the “Cleaved PARP protein expression” value (SKOV3 cells [8]) of the same compound?
A: absence

Q: What about the “Cleaved caspase-3 protein expression” value (SKOV3 cells [8]) of the same compound?
A: absence

Q: What about the “Growth inhibition of SKOV3” value [11] of the same compound?
A: growth inhibited
